Source: PubChem BioAssay AID1885 (Broad Institute, 2009)
The whole screen tested about 300,000 compounds, of which about 4,400 (1.5%) were called active. The sample holds actives, similar compounds and a random draw of the others, so the mix is not that of the screen. Unmarked numbers belong to inactive results.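 The calls were made as follows: active = mean inhibition across valid replicates above about 55% (limit read from the data); inconclusive = mean below that limit but half or more replicates reach it; inactive = mean below it, under half of replicates reach it.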

Assay: inhibitors of intracellular T. cruzi growth, primary screen, luminescence, NIH3T3 host cells (AID 1885);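 also: signal also drops with host cell toxicity which is not excluded here; 0% = plate median of DMSO wells and 100% = zero luminescence signal; higher percent means less beta-gal luminescence so fewer parasites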
Details: T. cruzi beta-gal in NIH3T3, luminescence, 90 h; stronger effect = higher value; concentration not given here
Summary of the method: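 Read-out: Parasite load inhibition, % | Test system: Mouse NIH/3T3 fibroblasts infected with β-gal-expressing T. cruzi Tulahuen C4 | Amount: 5,000 cells/well | Medium: DMEM, 2% fetal bovine serum | Signal: GalScreen β-gal luminescence, detergent lysis, 60 min | Timing: 3 h attach, ≥90 h co-culture | Also added: Tulahuen C4 trypomastigotes, 5000/well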

| Compound | inhibition |
| --- | --- |
| CS(=O)(=O)N1CCN(C(=O)CSc2ccccc2)CC1 | -1.63% |
| NC(=O)C1(N2CCCCC2)CCN(C2CC(=O)N(Cc3ccc(N4CCCC4=O)cc3)C2=O)CC1 (stereo unspecified) | 7.91% |
| CC(OC(=O)c1ccc(-n2cnnn2)cc1)C(=O)NCc1ccccc1 (stereo unspecified) | -10.5% |
| CCOc1ccc(/C=N/NC(N)=S)cc1 | 15.1% |
| Cc1nc(NC(=O)c2cccc(Cl)c2)sc1-c1csc(Nc2cccc(Cl)c2)n1 | -1.87% |
| O=C(NNS(=O)(=O)c1ccc([N+](=O)[O-])cc1)C1CCCCC1 | -10.2% |
| COc1ccc(C(=O)C2CCCN(Cc3ccc4nonc4c3)C2)c(C)c1 (stereo unspecified) | 20% |
| CC(C)=NN1C(=O)c2ccccc2NC1(C)C | -9.69% |
| O=C(NC1CCCCC1)C1CC(=O)N(CCc2ccccc2)C1 (stereo unspecified) | -16.2% |
| O=C(Cc1ccc(S(=O)(=O)N2CCOCC2)s1)NCCOc1ccccc1F | 5.5% |
| CCc1cc(C(N)=O)c(NC(=O)c2ccc(OC)cc2)s1 | 15.5% |
| O=C(CCC(=O)c1cccs1)Nc1nc2ccccc2s1 | -3.43% |
| COc1ccccc1NC(=O)CN1CCN(S(=O)(=O)c2ccc(Br)cc2)CC1 | 8.31% |
| CSc1ccccc1NC(=O)C(C)N1C(=O)c2ccccc2S1(=O)=O (stereo unspecified) | -1.05% |
| COc1cc(C2/C(=C(\O)c3ccc4c(c3)CC(C)O4)C(=O)C(=O)N2c2nnc(C)s2)cc(OC)c1OC (stereo unspecified) | -5.79% |
| CCCOc1ccc(C(=O)CCC(=O)OC(C)C(=O)Nc2ccc(NC(C)=O)cc2)cc1 (stereo unspecified) | -13.4% |
| COC(=O)c1c(-c2ccsc2)oc2ccc(-c3cc(OC)c(OC)c(OC)c3)cc12 | 34% |
| CCN1CCN(c2ccc(S(=O)(=O)N3CCCCC3)cc2NC(=O)Cc2c(Cl)cccc2Cl)CC1 | 65.7% (active) |
| Oc1ccc(/C=N/NC2=NCCCCC2)c(O)c1 | -40.4% |
| Cc1nn(C)cc1S(=O)(=O)N1CCN(c2ccc(F)cc2)CC1 | 2.42% |
| CN(C)CCCNC(=O)/C=C/c1ccc(OCc2c(F)cccc2Cl)cc1 | 55.5% (active) |
| COc1cccc(NC(=O)c2nn(C34CC5CC(CC(C5)C3)C4)cc2[N+](=O)[O-])c1 | 16.7% |
| O=C(COC(=O)c1ncc(Cl)c(Cl)c1Cl)NC1CCS(=O)(=O)C1 (stereo unspecified) | -20.7% |

| Compound | inhibition |
| --- | --- |
| NC(=O)Cn1nc([N+](=O)[O-])nc1Oc1ccc(Br)cc1 | 88.1% (active) |
| COc1cc(OC)c(C(=O)OC(C)C(=O)Nc2cc(C(F)(F)F)ccc2Cl)cc1OC (stereo unspecified) | 18.6% |
| Cc1ccc(C)c(NC(=S)NNC(=S)Nc2ccc(C(C)C)cc2)c1 | 65.3% (active) |
| COC(=O)C1=CN(Cc2ccc(OC)c(OC)c2)C=C(C(=O)OC)C1c1cccs1 | 65% (active) |
| CCn1cc(/C=C(\NC(=O)c2ccc(C)cc2)C(=O)NCCN2CCOCC2)c2ccccc21 | -0.43% |
| COc1ccccc1CNC(=O)COn1nnc2ccc(S(=O)(=O)N3CCOCC3)cc21 | 3.8% |
| Cc1nn(CCOc2ccc(Br)cc2)c(C)c1[N+](=O)[O-] | 10.6% |
| COc1ccc(C(=O)NCC(=O)N/N=C/c2ccc([N+](=O)[O-])s2)cc1OC | 64.6% (active) |
| Cc1ccc(N(CCC(=O)O)S(=O)(=O)c2cccc(C(F)(F)F)c2)cc1 | -18.4% |
| CSc1ncccc1C(=O)N1CCCC(CCC(=O)NCc2ccccc2F)C1 (stereo unspecified) | 2.43% |
| CC(C)CN(C(=O)Cn1c(=O)cnc2ccccc21)C1CCS(=O)(=O)C1 (stereo unspecified) | 11% |
| CCCn1nc(C(=O)NNC(=O)CSCC(=O)Nc2cc(C)on2)c2ccccc2c1=O | -11.5% |
| O=C(N/N=C/c1ccc([N+](=O)[O-])o1)c1cn(-c2ccccc2)nc1-c1ccc(F)cc1 | 69.4% (active) |
| Brc1ccc(OCCn2ccnc2)cc1 | 68.5% (active) |
| O=C(O)CN1CCN(C(c2ccccc2)c2ccccc2)CC1 | -9.78% |
| C=CCn1c(SCCOc2ccc(OC)cc2)nnc1C(NC(=O)c1ccc(OC)cc1)C(C)C (stereo unspecified) | 4.8% |
| Cc1cc(-n2nc(C)cc2C)n2nc(C)c(-c3ccccc3)c2n1 | 14.4% |
| O=C(NCCN1CCOCC1)c1ccc(/C=C2\Sc3ccccc3N(Cc3ccc(F)cc3)C2=O)cc1 | 10.9% |
| NC(N)=N/N=C/c1ccc(Cl)c([N+](=O)[O-])c1 | 60.6% (active) |
| CCc1ccc(C(=O)NNC(=O)C2CCN(c3ncnc4sc(C)c(C)c34)CC2)cc1 | 24% |
| Cc1cc(S(=O)(=O)Nc2ccc(C(=O)NCC(c3ccco3)N3CCCC3)cc2)ccc1F (stereo unspecified) | 63.7% (active) |
| COc1ccc(S(=O)(=O)N(CC(=O)N/N=C/c2ccccc2C(=O)O)c2ccccc2OC)cc1 | 20.6% |
| FC(F)(F)c1ccc2c3n(nc2c1)CCN=C3c1ccc(Cl)cc1 | 1.67% |
